Calls of active or inactive are those of the source.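 The calls were made as follows: active = IC50 at or below 10 µM; inactive = IC50 above 10 µM.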
Target: Disintegrin and metalloproteinase domain-containing protein 10 (Homo sapiens) (UniProt O14672)
Experiment: ADAM10 protease inhibitors, potency curves – biochemical, QFRET peptide, fluorescence, ADAM10 exosite inhibitor project, late-stage follow-up (AID 743338)
Settings: recombinant ADAM10, QFRET peptide cleavage
Procedure, shortened: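 evaluation = IC50 from four-parameter inhibition curve fit | test system = human ADAM10 | also added = DM2 quenched peptide substrate | dosing = 10 doses, 1:3 steps, up to 69.5 µM | times = Enzyme–compound preincubation 30 min at 25 °C, substrate reaction 3 h | benchmarks = 1 µM marimastat high, DMSO low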

Disintegrin and metalloproteinase domain-containing protein 10 (Homo sapiens), sequence (O14672 214-748 limits assumed): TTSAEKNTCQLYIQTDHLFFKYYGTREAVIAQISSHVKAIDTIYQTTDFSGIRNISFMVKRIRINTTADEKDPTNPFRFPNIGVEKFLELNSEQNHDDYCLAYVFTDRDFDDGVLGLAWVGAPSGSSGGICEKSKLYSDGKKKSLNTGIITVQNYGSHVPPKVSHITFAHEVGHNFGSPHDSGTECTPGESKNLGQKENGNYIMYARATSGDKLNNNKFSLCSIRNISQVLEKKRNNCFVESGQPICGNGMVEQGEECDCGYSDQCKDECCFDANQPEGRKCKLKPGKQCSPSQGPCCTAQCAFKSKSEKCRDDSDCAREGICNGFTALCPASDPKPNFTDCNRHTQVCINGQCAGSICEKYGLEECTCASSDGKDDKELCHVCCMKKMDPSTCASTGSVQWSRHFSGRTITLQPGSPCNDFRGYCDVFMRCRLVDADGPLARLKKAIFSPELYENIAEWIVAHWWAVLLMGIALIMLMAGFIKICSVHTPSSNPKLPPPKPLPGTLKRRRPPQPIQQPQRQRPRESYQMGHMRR

Q: For `CS(=O)(=O)N(CC(=O)Nc1ccccc1Sc1ccccc1)c1cccc(Br)c1`, which IC50 is on record?
A: > 69.5 µM (inactive)

Q: `O=C(CN(Cc1cccs1)S(=O)(=O)c1ccc(S(=O)(=O)NC2CCCCC2)cc1)Nc1ccccc1` was tested. Which IC50 did it give?
A: > 69.5 µM (inactive)

Q: How did the IC50 turn out when `O=C(Nc1ccc(OCC(F)(F)C(F)(F)F)c(C(F)(F)F)c1)c1ccc(Br)cc1` was run?
A: > 69.5 µM (inactive)

Q: With `O=C(O)CCC(=O)c1c[nH]c2ccccc12` as the molecule, how does the IC50 read?
A: > 69.5 µM (inactive)

Q: Which IC50 does the source give for `COc1ccccc1NS(=O)(=O)c1cccc(NC(=O)Nc2ccc(Cl)cc2)c1` here?
A: > 69.5 µM (inactive)

Q: With `CCCCN(Cc1ccccc1)S(=O)(=O)c1cc(Br)cc2c1N(C(C)=O)C(C)C2` (stereo not drawn) as the molecule, how does the IC50 read?
A: > 69.5 µM (inactive)

Q: Which IC50 does the source give for `COc1ccc(-c2ccc(-c3noc(-c4cccc(OC)c4)n3)c(OC)n2)cc1` here?
A: > 69.5 µM (inactive)

Q: How did the IC50 turn out when `Cc1ccc(S(=O)(=O)Nc2ccc(Cl)cc2)cc1NC(=O)c1cc2c(s1)CCCC2` was run?
A: > 69.5 µM (inactive)

Q: For `C=C(C)COc1ccc(-c2[nH]ncc2Oc2ccc(OC)cc2)c(O)c1`, which IC50 is on record?
A: inactive

Q: With `Oc1cc2c(cc1C(c1ccc(Cl)c(Cl)c1)N1CCCC1)OCO2` (stereo not drawn) as the molecule, how does the IC50 read?
A: 4.87 µM

Q: How did the IC50 turn out when `COc1ccc2nc(SCC(=O)Nc3ccc(S(=O)(=O)N4CCCC4)cc3)c(C#N)cc2c1` was run?
A: > 69.5 µM (inactive)

Q: Which IC50 does the source give for `O=S(=O)(NCC(Nc1ccc(Cl)cc1)c1ccccc1)c1ccc(Cl)cc1` (stereo not drawn) here?
A: > 69.5 µM (inactive)

Q: Which IC50 does the source give for `C=C(C)COc1ccc(-c2n[nH]c(C)c2Oc2ccccc2OC)c(O)c1` here?
A: inactive

Q: For `O=C1NC(=O)C(Cc2ccc(Cl)cc2)(c2ccccc2)N1` (stereo not drawn), which IC50 is on record?
A: inactive

Q: `COc1cccc(C(=O)NNC(=O)C(=O)Nc2ccc(C)c(Cl)c2)c1` was tested. Which IC50 did it give?
A: 6.5 µM

Q: `O=C(Nc1ccc(OCC(F)(F)C(F)(F)F)c(C(F)(F)F)c1)c1ccc(F)cc1` was tested. Which IC50 did it give?
A: > 69.5 µM (inactive)

Q: `O=C(Nc1ccc(OCC(F)(F)C(F)F)c(C(F)(F)F)c1)c1ccc(Cl)cc1` was tested. Which IC50 did it give?
A: > 69.5 µM (inactive)

Q: How did the IC50 turn out when `CCOc1ccc(NC(=O)CC2SC(=O)N(c3ccccc3)C2=O)cc1` (stereo not drawn) was run?
A: > 69.5 µM (inactive)

Q: Which IC50 does the source give for `O=S(=O)(NCC(Nc1ccc(Cl)cc1)c1ccccc1)c1ccccc1` (stereo not drawn) here?
A: > 69.5 µM (inactive)

Q: For `C=C(C)COc1ccc(-c2[nH]ncc2Oc2cccc(OC)c2)c(O)c1`, which IC50 is on record?
A: inactive

Q: For `Cc1ccc(CC2(c3ccccc3)NC(=O)NC2=O)cc1` (stereo not drawn), which IC50 is on record?
A: > 69.5 µM (inactive)

Q: `Cc1ccc(OCC(O)Cn2c3ccccc3c3ccccc32)cc1` (stereo not drawn) was tested. Which IC50 did it give?
A: > 69.5 µM (inactive)

Q: `Cc1csc(-c2cnn(-c3ccccc3)c2NC(=O)c2ccc(C(F)(F)F)cc2)n1` was tested. Which IC50 did it give?
A: > 69.5 µM (inactive)

Source: PubChem BioAssay AID743338 (The Scripps Research Institute Molecular Screening Center, 2014)
